Among the data in ChEMBL document CHEMBL3414565, “Discovery of novel AHLs as potent antiproliferative agents” (Eur J Med Chem, 2015) are IC50 values, retold here.

What all share (format): functional, cell-based
In one assay the test system is SMMC-7721. The experiment in a line: Cytotoxicity against human SMMC7721 cells after 72 hrs by MTT assay. The following applies: SMMC-7721, 72 h. The gist of the method:
(§1)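 Cells were grown in RPMI1640 and seeded at 5 × 10^3 cells/well, then left 24 h at 37 °C. Medium was replaced with fresh medium holding a range of compound concentrations, from 10 mM DMSO stocks with final DMSO at most 0.1%. Exposure lasted 72 h. MTT (5 mg/mL) was added for 4 h at 37 °C, formazan was dissolved in DMSO and A570 was read. IC50 came from dose-response curves as mean ± SD of three independent experiments.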
Background: Formazan colour is commonly taken as a measure of viable cells.

The test system of a further assay is MCF7. Description: Cytotoxicity against human MCF7 cells after 72 hrs by MTT assay. The following applies: MCF7, 72 h. The gist of the method:
as §1

The test system of another assay is MGC-803. The experiment in a line: Cytotoxicity against human MGC803 cells after 72 hrs by MTT assay. The following applies: MGC-803, 72 h. In short, it runs like this: as §1
Assay [1] is described as follows: Cytotoxicity against human EC9706 cells after 72 hrs by MTT assay. The following applies: EC9706, 72 h. In short, it runs like this: as §1

Where only a bound is given, the exact number is not on record here.

The IC50 is the concentration that inhibits the measured activity by half. Low readings indicate inhibition by little substance, high ones a need for much substance. On to `O=C(CCl)Nc1ccc(C(=O)/C=C/C=C/c2ccccc2)cc1`, for which the IC50 in the assay with SMMC-7721 amounted to 36.7 µM; in the assay with MCF7 it was 4.59 µM; in the assay with MGC-803 it was 5.97 µM; in assay [1], 10.7 µM.
The matching figures for `O=C(CSC(=S)N[C@H]1CCOC1=O)Nc1ccc(C(=O)/C=C/c2ccc(F)cc2)cc1`: above 128 µM, 83.7 µM, 45.7 µM and 46.1 µM.
In the same order, the values of `O=C(CSC(=S)N[C@H]1CCOC1=O)Nc1ccc(C(=O)/C=C/c2ccc(Cl)cc2)cc1` are above 128 µM, 20.2 µM, 6.9 µM and 38.9 µM.
In the same order, the values of `O=C(CCl)Nc1ccc(C(=O)/C=C/c2ccccc2Cl)cc1` are 11.1 µM, 5.26 µM, 2.75 µM and 6.98 µM.
On to `O=C(CSC(=S)N[C@H]1CCOC1=O)Nc1cccc(Cl)c1`, for which the IC50 in the assay on SMMC-7721 was above 128 µM; with MCF7, 46.6 µM; in the assay with MGC-803, 21.8 µM; in assay [1], 107 µM.
In the case of `CCCCc1ccc(NC(=O)CSC(=S)N[C@H]2CCOC2=O)cc1`, the IC50 in the assay with SMMC-7721 is 27.3 µM; with MCF7 it was 40.2 µM; with MGC-803, 20.5 µM; in assay [1], 44.2 µM.
The matching figures for `O=C(CSC(=S)N[C@H]1CCOC1=O)Nc1ccc(C(=O)/C=C/c2ccc([N+](=O)[O-])cc2)cc1`: above 128 µM, 2.67 µM, 29.4 µM and above 128 µM.
Consider `CCCCCCCCCCCCCCSC(=S)N[C@H]1CCOC1=O`, for which the figures for the IC50 (in the assay with SMMC-7721; in the assay with MCF7; in assay [1]) were 56.8 µM, 30.5 µM and 66.2 µM, respectively.
In the case of `O=C(CSC(=S)N[C@H]1CCOC1=O)Nc1cccc(C(F)(F)F)c1`, the IC50 in the assay on SMMC-7721 was above 128 µM; in the assay with MCF7 it was 3.13 µM; with MGC-803, 17.9 µM; in assay [1] it was 79.7 µM.
For the compound `O=C(CCl)Nc1ccc(C(=O)/C=C/c2cccc(Cl)c2)cc1`, the IC50 with SMMC-7721 worked out at 7.76 µM; in the assay on MCF7 it was 5.34 µM; in the assay with MGC-803, 2.01 µM; in assay [1], 5.56 µM.
The matching figures for `CCCCSC(=S)N[C@H]1CCOC1=O`: above 128 µM, above 128 µM, above 128 µM and above 128 µM.
In the same order, the values of `COc1ccc(NC(=O)CSC(=S)N[C@H]2CCOC2=O)cc1` are above 128 µM, above 128 µM, 62.1 µM and above 128 µM.
Consider `O=C(CSC(=S)N[C@H]1CCOC1=O)Nc1ccc(Br)cc1`, for which the results for the IC50 (with SMMC-7721; with MCF7; in assay [1]) were 28.3 µM, 66.5 µM and 67.4 µM, respectively.
Turning to `Cc1cccc(NC(=O)CSC(=S)N[C@H]2CCOC2=O)c1C`, the IC50 with SMMC-7721 is 42.1 µM; with MCF7, above 128 µM; in assay [1], above 128 µM.
Consider `CCCCCCCCCC(=O)CC(=O)N[C@H]1CCOC1=O`, for which the IC50 was above 128 µM with SMMC-7721, 37.3 µM in the assay on MCF7, 102 µM in the assay on MGC-803 and above 128 µM in assay [1].
For the compound `O=C(CSC(=S)N[C@H]1CCOC1=O)Nc1ccccc1Cl`, the IC50 in the assay with SMMC-7721 was 49.9 µM; in the assay on MCF7 it was 90.8 µM; with MGC-803, 31.9 µM; in assay [1] it was above 128 µM.
With `O=C(CSC(=S)N[C@H]1CCOC1=O)Nc1ccc(Cl)cc1`, the IC50 in the assay on SMMC-7721 is above 128 µM; in the assay on MCF7, 50.3 µM; in assay [1], above 128 µM.
As to `O=C(CSC(=S)N[C@H]1CCOC1=O)Nc1cccc([N+](=O)[O-])c1`, the IC50 with SMMC-7721 is above 128 µM; in the assay with MCF7, 5.46 µM; in the assay with MGC-803, 58.9 µM; in assay [1], above 128 µM.
For `CCCCCCSC(=S)N[C@H]1CCOC1=O`, the IC50 (in the assay with SMMC-7721; in the assay on MCF7; with MGC-803; in assay [1]) was above 128 µM each time.
For `O=C(CSC(=S)N[C@H]1CCOC1=O)Nc1ccccc1F`, the IC50 with SMMC-7721 is above 128 µM; in the assay with MCF7, 28.6 µM; in assay [1] it was above 128 µM.
For the compound `Cc1cccc(NC(=O)CSC(=S)N[C@H]2CCOC2=O)c1`, the IC50 with SMMC-7721 is above 128 µM; in the assay on MCF7, 63.2 µM; in the assay on MGC-803 it was 36.6 µM; in assay [1] it was above 128 µM.
As to `O=C(CSC(=S)N[C@H]1CCOC1=O)Nc1ccc(C(=O)/C=C/c2ccccc2)cc1`, the IC50 is above 128 µM in the assay with SMMC-7721, 44.3 µM with MCF7, 24.8 µM with MGC-803 and 44.9 µM in assay [1].
Consider `O=C(CCl)Nc1ccc(C(=O)/C=C/c2ccc(Cl)cc2)cc1`, for which the IC50 was 8.16 µM in the assay on SMMC-7721, 4.1 µM in the assay on MCF7, 4.96 µM with MGC-803 and 8.34 µM in assay [1].
In the same order, the values of `O=C(CCl)Nc1ccc(C(=O)/C=C/c2ccc(Br)cc2)cc1` are 13.3 µM, 4.64 µM, 6.05 µM and 10.1 µM.
The matching figures for `O=C(CSC(=S)N[C@H]1CCOC1=O)Nc1ccc(Cl)cc1Cl`: above 128 µM, 29.2 µM, 48.5 µM and above 128 µM.
The matching figures for `O=C(CSC(=S)N[C@H]1CCOC1=O)Nc1ccc(O)cc1`: above 128 µM, above 128 µM, 80 µM and above 128 µM.
`O=C(CCl)Nc1ccc(C(=O)/C=C/c2ccccc2)cc1`: the IC50 in the assay on SMMC-7721 turned out to be 12.6 µM; in the assay on MCF7, 2.48 µM; in the assay with MGC-803, 6.94 µM; in assay [1], 6.37 µM.
In the same order, the values of `O=c1[nH]cc(F)c(=O)[nH]1` [FLUOROURACIL] are 20.4 µM, 12.2 µM, 10.7 µM and 15.7 µM.
For the compound `CSC(=S)N[C@H]1CCOC1=O`, the IC50 (with SMMC-7721; in the assay with MCF7; in the assay on MGC-803; in assay [1]) was above 128 µM throughout.
Consider `O=C(CSC(=S)N[C@H]1CCOC1=O)Nc1ccc(F)cc1`, for which the IC50 is above 128 µM with SMMC-7721, 5.83 µM in the assay with MCF7, 37.6 µM with MGC-803 and 67.1 µM in assay [1].
For `CCCCCCCCCCCCSC(=S)N[C@H]1CCOC1=O`, the figures for the IC50 (in the assay on SMMC-7721; in the assay with MCF7; in assay [1]) were 50.3 µM, 61.1 µM and 58.3 µM, respectively.
Turning to `O=C(CCl)Nc1ccc(C(=O)/C=C/c2ccc(F)cc2)cc1`, the IC50 worked out at 15.1 µM with SMMC-7721, 5.47 µM in the assay with MCF7, 4.68 µM in the assay on MGC-803 and 8.6 µM in assay [1].
As for `O=C(CSC(=S)N[C@H]1CCOC1=O)Nc1ccccc1`, the IC50 with SMMC-7721 is above 128 µM; with MCF7 it was above 128 µM; in the assay on MGC-803, 39.7 µM; in assay [1], above 128 µM.
With `O=C(CCl)Nc1ccc(C(=O)/C=C/c2ccc([N+](=O)[O-])cc2)cc1`, the IC50 is 9.06 µM in the assay with SMMC-7721, 3.91 µM in the assay on MCF7, 2.35 µM with MGC-803 and 3.67 µM in assay [1].
On to `CCSC(=S)N[C@H]1CCOC1=O`, for which the IC50 (in the assay with SMMC-7721; with MCF7; with MGC-803; in assay [1]) was above 128 µM each time.
`O=C(CSC(=S)N[C@H]1CCOC1=O)Nc1ccc(C(=O)/C=C/c2cccc(Cl)c2)cc1`: the IC50 in the assay on SMMC-7721 is 39.1 µM; with MCF7, 11.6 µM; in the assay with MGC-803, 15.6 µM; in assay [1], 32.5 µM.
In the same order, the values of `COc1cc(/C=C/C(=O)c2ccc(NC(=O)CCl)cc2)cc(OC)c1OC` are 3 µM, 1.32 µM, 1.72 µM and 2.73 µM.
The matching figures for `O=C(CSC(=S)N[C@H]1CCOC1=O)Nc1ccc(C(=O)/C=C/c2ccc(Br)cc2)cc1`: 18 µM, 18.7 µM, 19.6 µM and 91.2 µM.
In the same order, the values of `CCOC(=O)c1ccc(NC(=O)CSC(=S)N[C@H]2CCOC2=O)cc1` are 64.9 µM, 60.2 µM, 21.7 µM and 112 µM.
With `COc1cccc(/C=C/C(=O)c2ccc(NC(=O)CCl)cc2)c1`, the IC50 in the assay with SMMC-7721 came out at 10.3 µM; in the assay on MCF7, 3.02 µM; in the assay on MGC-803, 2.91 µM; in assay [1] it was 5.97 µM.
In the same order, the values of `Cc1ccc(/C=C/C(=O)c2ccc(NC(=O)CCl)cc2)cc1` are 22.9 µM, 9.18 µM, 3.6 µM and 7.15 µM.
In the same order, the values of `CCCCCCCCSC(=S)N[C@H]1CCOC1=O` are 65 µM, above 128 µM, above 128 µM and above 128 µM.
In the same order, the values of `CC(=O)c1ccc(NC(=O)CSC(=S)N[C@H]2CCOC2=O)cc1` are above 128 µM, above 128 µM, 99.4 µM and above 128 µM.
For the compound `Cc1ccc(NC(=O)CSC(=S)N[C@H]2CCOC2=O)cc1`, the IC50 was 32.7 µM in the assay on SMMC-7721, 33.5 µM in the assay on MCF7, 44.3 µM in the assay with MGC-803 and 93.9 µM in assay [1].
The matching figures for `O=C(CCl)Nc1ccc(C(=O)/C=C/c2ccc(F)c(F)c2)cc1`: 5.96 µM, 2.29 µM, 3.19 µM and 4.63 µM.
